Assay results as given in ChEMBL document CHEMBL4732041, “Sulfonium-based liposome-encapsulated antibiotics deliver a synergistic antibacterial activity” (RSC Med Chem, 2021).
Converted amounts (≈) assume the structure as drawn. “And” between values parts separate entries of the source, which are not always exact repeats. Equal values may be shown once. The source made the active and inactive calls. The calls are words filed in the database; no cut-off is given here.

Experiments:
Staphylococcus aureus [1] = assay: Antibacterial activity against Staphylococcus aureus MTCC 96 incubated for 14 to 16 hrs by micro broth dilution method; assay type: functional; settings: time 14-16 hrs
Method in brief: (§1)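 Broth microdilution. E. coli and P. aeruginosa grown in LB, S. aureus in BHI, to mid-log phase at 37 °C with shaking. Cells washed and resuspended in PBS, then exposed to graded compound concentrations at 10^6 CFU/mL at 37 °C for 14–16 h. OD600 read. MIC is the lowest concentration with no visible growth or OD close to the bacteria-free control. Repeated thrice at the MIC.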

Staphylococcus aureus [2] = assay: Antibacterial activity against methicillin resistant Staphylococcus aureus incubated for 14 to 16 hrs by micro broth dilution method; assay type: functional; settings: time 14-16 hrs
Method in brief: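 MRSA grown in BHI broth at 37 °C with shaking to mid-log phase, harvested, PBS-washed and resuspended in PBS; 10^6 CFU mL−1 incubated with serially varied compound concentrations at 37 °C for 14–16 h; OD600 read. MIC is the lowest concentration with no visible growth or OD near the bacteria-free control; repeated thrice.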

Escherichia coli [3] = assay: Antibacterial activity against Escherichia coli MTCC 1687 incubated for 14 to 16 hrs by micro broth dilution method; assay type: functional; settings: time 14-16 hrs; method in brief: as §1
HaCaT [4] = assay: Cytotoxicity against human HaCaT cells after 24 hrs by MTT assay; assay type: cell-based
Escherichia coli [5] = assay: Synergistic antibacterial activity against Escherichia coli assessed as amoxicillin MIC encapsulated by compound; assay type: functional
Method in brief: (§2)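 Antibiotic-loaded liposomes (film hydrated with tetracycline or amoxicillin in PBS, freeze–thaw, vortexing, unloaded drug removed by centrifugation) tested by the same broth microdilution protocol: mid-log cells in PBS at 10^6 CFU/mL, 37 °C, 14–16 h, OD600.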

Pseudomonas aeruginosa [6] = assay: Antibacterial activity against Pseudomonas aeruginosa MTCC 2488 incubated for 14 to 16 hrs by micro broth dilution method; assay type: functional; settings: time 14-16 hrs; method in brief: as §1
Staphylococcus aureus [7] = assay: Synergistic antibacterial activity against Staphylococcus aureus assessed as amoxicillin MIC encapsulated by compound; assay type: functional; method in brief: as §2
Staphylococcus aureus [8] = assay: Bactericidal activity against methicillin resistant Staphylococcus aureus […] by micro broth dilution method; assay type: functional
[9] = Hemolytic activity against human erythrocytes incubated for 1 hr by UV-vis spectroscopic method; assay type: ADME, cell-based, Erythrocyte
Method in brief: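 Erythrocytes from fresh human blood spun at 1500 rpm for 10 min, PBS-washed, made to 5% haematocrit. Serial compound dilutions incubated with the cells for 1 h at 37 °C. Buffer served as negative control and 0.5% Triton X-100 as positive control. After centrifugation, supernatant absorbance read at 410 nm and % haemolysis computed against both controls.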

Escherichia coli [10] = assay: Bactericidal activity against Escherichia coli MTCC 1687 incubated for 24 hrs by micro broth dilution method; assay type: functional
HaCaT [11] = assay: Cytotoxicity against human HaCaT cells up to 100 uM after 24 hrs by MTT assay; assay type: cell-based
Pseudomonas aeruginosa [12] = assay: Bactericidal activity against Pseudomonas aeruginosa MTCC 2488 incubated for 24 hrs by micro broth dilution method; assay type: functional
Staphylococcus aureus [13] = assay: Bactericidal activity against Staphylococcus aureus MTCC 96 […] by micro broth dilution method; assay type: functional
[14] = Solubility of compound in PBS at pH 7.4; assay type: physicochemical; settings: buffer
Staphylococcus aureus [15] = assay: Synergistic antibacterial activity against Staphylococcus aureus assessed as tetracyclin MIC encapsulated by compound; assay type: functional; method in brief: as §2
Escherichia coli [16] = assay: Synergistic antibacterial activity against Escherichia coli assessed as tetracyclin MIC encapsulated by compound; assay type: functional; method in brief: as §2
Pseudomonas aeruginosa [17] = assay: Antibacterial activity against Pseudomonas aeruginosa after 24 hrs by microdilution method; assay type: functional
Cell membrane [18] = assay: Disruption of bacterial cell membrane in Staphylococcus aureus MTCC 96 assessed as increase in PI uptake by measuring increase in fluorescence intensity by PI dye based spectrofluorometric analysis; assay type: subcellular; settings: time 1-3 hrs, TDE = time-dependent effect
Method in brief: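 S. aureus MTCC 96 grown overnight and diluted in medium to 10^6 CFU/mL. Compound added, then incubated at 37 °C, 180 rpm. Samples taken at 1, 2 and 3 h, washed in PBS, stained with 30 μM PI for 30 min, washed again. Fluorescence read at excitation 535 nm, emission 617 nm.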

[19] = Therapeutic index, ratio of IC50 for human HaCaT to MIC for Escherichia coli; assay type: toxicity; settings: HaCaT cells, read-out: TI
Staphylococcus aureus [20] = assay: Bactericidal activity against Staphylococcus aureus MTCC 96 assessed as fragmented cell morphology incubated for 5 hrs by FESEM analysis; assay type: functional, organism-based
Method in brief: (§3)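 S. aureus MTCC 96 and E. coli MTCC 1687 harvested by centrifugation (5000 rpm, 5 min) and washed. Exposed to compound for 5 h alongside untreated control. Cells washed with water, drop-cast on foil, air-dried, mounted on carbon tape, gold double-coated, and imaged by FESEM.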

[21] = Drug release in PBS at pH 7.4 assessed as tetracyclin release incubated for 60 hours by fluorometric method; settings: buffer, pH 7.4, 60 h
[22] = Drug release in PBS at pH 7.4 assessed as amoxicillin release incubated for 60 hours by fluorometric method; settings: buffer, pH 7.4, 60 h
[23] = Therapeutic index, ratio of IC50 for human HaCaT to MIC for Staphylococcus aureus; assay type: toxicity; settings: HaCaT cells
Cell membrane [24] = assay: Induction of membrane depolarization in Staphylococcus aureus MTCC 96 assessed as increase in fluorescence intensity at 0 to 4 uM by DiSC3-5 dye based fluorescence assay; assay type: subcellular; settings: dose 0-4 µM
Method in brief: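 Mid-log S. aureus MTCC 96 resuspended in 10 mM HEPES with 50 mM glucose and loaded with 0.4 μM (final) DiSC3(5) for 1 h. KCl added to 100 mM, 10 min wait, then compound at 0, 2 or 4 μM or 30 μM valinomycin as positive control. Fluorescence recorded at excitation 620 nm, emission 650 nm.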

Staphylococcus aureus [25] = assay: Antibiofilm activity against Staphylococcus aureus MTCC 96 assessed as inhibition of biofilm formation incubated for overnight by crystal violet staining assay; assay type: functional, organism-based; settings: dose 6.25-100 µM
Method in brief: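 S. aureus MTCC 96 grown and exposed to compound as in the MIC assay, then incubated overnight. Planktonic cells removed, wells rinsed with PBS and air-dried. Stained with 1% (v/v) crystal violet for 20 min, dried, dye taken up in 95% ethanol, and absorbance read at 590 nm.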

[26] = Aggregation property of compound assessed as spherical aggregates size by dynamic light scattering analysis; assay type: physicochemical
Method in brief: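 Chloroform stock dried to a film by rotary evaporation, hydrated overnight at 50 °C in PBS (137 mM NaCl, 2.7 mM KCl, 8 mM Na2HPO4, 2 mM KH2PO4, pH 7.4), then vortexed and intermittently sonicated to unilamellar vesicles. Hydrodynamic diameter and zeta potential measured by DLS at 25 °C in buffers of different pH.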

[27] = Aggregation property of the compound in aqueous medium assessed as formation of spherical aggregates by FE-TEM analysis; assay type: physicochemical; settings: buffer
Method in brief: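 Lipid aggregates prepared in PBS pH 7.4 by film hydration, not extruded, then diluted to half concentration. Applied to carbon-coated copper grid for 1 min, uranyl acetate stain, excess wicked off. Grid dried overnight at 30 °C and imaged by TEM at 200 kV.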

Escherichia coli [28] = assay: Bactericidal activity against Escherichia coli MTCC 1687 assessed as fragmented cell morphology incubated for 5 hrs by FESEM analysis; assay type: functional, organism-based; method in brief: as §3
Staphylococcus aureus [29] = assay: Bactericidal activity against Staphylococcus aureus assessed as membrane damage incubated for 5 hrs by cFDA-SE dye based fluorescence microscopic analysis; assay type: functional, organism-based
Method in brief: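 S. aureus cultured and harvested, then exposed to compound (buffer-only control) for 5 h. Cells washed and diluted to 10^6 CFU/mL, stained separately with 30 μM PI or 10 μM cFDA-SE for 30 min, and viewed by fluorescence microscopy.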

Compound	MIC (Staphylococcus aureus [1])	MIC (Staphylococcus aureus [2])	MIC (Escherichia coli [3])	MIC (Pseudomonas aeruginosa [6])	MIC (Pseudomonas aeruginosa [17])	other results
CC1(C)S[C@@H]2[C@H](NC(=O)[C@H](N)c3ccc(O)cc3)C(=O)N2[C@H]1C(=O)O [AMOXICILLIN]	6.8 µM (≈ 2.48 µg/mL)	> 50 µM	11 µM (≈ 4.02 µg/mL)	4.3 µM (≈ 1.57 µg/mL)	–	IC50 (HaCaT [4]): 29.4 µM; MIC (Escherichia coli [5]): 1.7 µM; MIC (Staphylococcus aureus [7]): 1.2 µM
CCCCCCCCCCCC[S+](C)Cc1cc(Cn2cc(CS(=O)(=O)O)nn2)cc(C[S+](C)CCCCCCCCCCCC)c1.F[B-](F)(F)F.F[B-](F)(F)F (stereo unspecified)	10 µM	25 µM	12 µM	25 µM	–	MBC (Staphylococcus aureus [8]): > 100 µM; HC50 at 1 h [9]: 35 µM; MBC (Escherichia coli [10]): 20 µM; Activity (HaCaT [11]): Non-Toxic; MBC (Pseudomonas aeruginosa [12]): 50 µM; MBC (Staphylococcus aureus [13]): 12.5 µM
CC[S+](C)Cc1cc(C[n+]2ccccc2)cc(C[S+](C)CC)c1.F[B-](F)(F)F.F[B-](F)(F)F.F[B-](F)(F)F (stereo unspecified)	> 100 µM	> 100 µM	> 100 µM	> 100 µM	–	solubility [14]: Soluble
CN(C)[C@@H]1C(O)=C(C(N)=O)C(=O)[C@@]2(O)C(O)=C3C(=O)c4c(O)cccc4[C@@](C)(O)[C@H]3C[C@@H]12 [TETRACYCLINE]	4.2 µM (≈ 1.87 µg/mL)	> 100 µM	8.5 µM (≈ 3.78 µg/mL)	14 µM (≈ 6.22 µg/mL)	–	MIC (Staphylococcus aureus [15]): 0.7 µM; MIC (Escherichia coli [16]): 2 µM; IC50 (HaCaT [4]): 8 µM
CCCCCCCCCCCCSCc1cc(CSCCCCCCCCCCCC)cc(Cn2cc(CS(=O)(=O)O)nn2)c1	> 100 µM	> 100 µM	> 100 µM	> 100 µM	–	–
CCCCCCCCCCCCSCc1cc(CSCCCCCCCCCCCC)cc(C[n+]2ccccc2)c1	> 100 µM	> 100 µM	> 100 µM	> 100 µM	–	–
Oc1cc(Cl)ccc1Oc1ccc(Cl)cc1Cl [TRICLOSAN]	–	–	–	–	> 512 µg/mL	–
CCCCCCCCCCCCC[N+](C)(C)Cc1ccccc1.[Cl-] [BENZALKONIUM CHLORIDE]	–	–	–	–	32 µg/mL	–
CCCCCCCCN=c1ccn(CCCCCCCCCCn2ccc(=NCCCCCCCC)cc2)cc1.Cl.Cl [OCTENIDINE HYDROCHLORIDE]	–	–	–	–	6.25 µM and 3.9 µg/mL	–
CCCCCCCCCCCCSCc1cc(CN=[N+]=[N-])cc(CSCCCCCCCCCCCC)c1	> 100 µM	> 100 µM	> 100 µM	> 100 µM	–	–
CCCCCCCCCCCC[S+](C)Cc1cc(C[n+]2ccccc2)cc(C[S+](C)CCCCCCCCCCCC)c1.F[B-](F)(F)F.F[B-](F)(F)F.F[B-](F)(F)F (stereo unspecified)	6.3 µM	6.3 µM	7.5 µM	12 µM	–	MBC (Staphylococcus aureus [8]): 12.5 µM; Activity (Cell membrane [18]): Tde; selectivity ratio [19]: 3.6; HC50 at 1 h [9]: 29 µM; Activity (Staphylococcus aureus [20]): Active; Activity [21]: 40%; MBC (Escherichia coli [10]): 10 µM; Activity [22]: 60%; selectivity ratio [23]: 4.3; Activity (Cell membrane [24]): Active; Activity (Staphylococcus aureus [25]): Dose-dependent effect; Activity [26]: 270 nm; IC50 (HaCaT [4]): 27 µM; Activity [27]: Active; Activity (Escherichia coli [28]): Active; MBC (Pseudomonas aeruginosa [12]): 24 µM; MBC (Staphylococcus aureus [13]): 12.5 µM; Activity (Staphylococcus aureus [29]): Active
N=C(NCCCCCCNC(=N)NC(=N)Nc1ccc(Cl)cc1)NC(=N)Nc1ccc(Cl)cc1.O=C(O)[C@H](O)[C@@H](O)[C@H](O)[C@H](O)CO	–	–	–	–	15.6 µg/mL and 30.9 µM	–
CCSCc1cc(CSCC)cc(C[n+]2ccccc2)c1	> 100 µM	> 100 µM	> 100 µM	> 100 µM	–	–
